From ChEMBL document CHEMBL4052605, “Lissoclibadin 1, a Polysulfur Aromatic Alkaloid from the Indonesian Ascidian Lissoclinum cf. badium, Induces Caspase-Dependent Apoptosis in Human Colon Cancer Cells and Suppresses Tumor Growth in Nude Mice” (J Nat Prod, 2017)
Activity calls are given as the source filed them. The calls are words filed in the database; no cut-off is given here.

Assays:
[1] = system: HCT-15; test: Antiproliferative activity against human HCT15 cells assessed as effect on cell adhesion after 24 hrs by light microscopic analysis; format: functional, cell-based
Summary of the method: (§1)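 Cancer cells treated with 0−10 μM and examined by light microscopy for changes in cell adhesion and morphology.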

[2] = system: HeLa S3; test: Antiproliferative activity against human HeLaS3 cells assessed as effect on cell adhesion after 24 hrs by light microscopic analysis; format: functional, cell-based; summary of the method: as §1
[3] = system: HCT-15; test: Antiproliferative activity against human HCT15 cells after 24 hrs by WST-1 assay; format: functional, cell-based; conditions: HCT-15, 24 h
Summary of the method: (§2)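 WST-1 viability assay. Cells seeded at 5 × 10^3 per well and grown 24 h, then given lissoclibadins at 0.1−40 μM (etoposide 1.0−100 μM) in triplicate for 24 h. WST-1 added and absorbance read 4 h later at 450 nm, background subtracted at 650 nm. Viability expressed as % of control; IC50 taken as 50% inhibition of viability. Three experiments, mean ± SD.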

[4] = system: HeLa S3; test: Antiproliferative activity against human HeLaS3 cells after 24 hrs by WST-1 assay; format: functional, cell-based; conditions: HeLa S3, 24 h; summary of the method: as §2
[5] = system: MCF7; test: Antiproliferative activity against human MCF7 cells after 24 hrs by WST-1 assay; format: functional, cell-based; conditions: MCF7, 24 h; summary of the method: as §2
[6] = system: NCI-H28; test: Antiproliferative activity against human NCI-H28 cells after 24 hrs by WST-1 assay; format: functional, cell-based; conditions: NCI-H28, 24 h; summary of the method: as §2
[7] = system: MCF7; test: Antiproliferative activity against human MCF7 cells assessed as effect on cell adhesion after 24 hrs by light microscopic analysis; format: functional, cell-based; summary of the method: as §1
[8] = system: NCI-H28; test: Antiproliferative activity against human NCI-H28 cells assessed as effect on cell adhesion after 24 hrs by light microscopic analysis; format: functional, cell-based; summary of the method: as §1
[9] = system: HCT-15; test: Antiproliferative activity against human HCT15 cells assessed as effect on cell morphology after 24 hrs by light microscopic analysis; format: functional, cell-based; summary of the method: as §1
[10] = system: HeLa S3; test: Antiproliferative activity against human HeLaS3 cells assessed as effect on cell morphology after 24 hrs by light microscopic analysis; format: functional, cell-based; summary of the method: as §1
[11] = system: MCF7; test: Antiproliferative activity against human MCF7 cells assessed as effect on cell morphology after 24 hrs by light microscopic analysis; format: functional, cell-based; summary of the method: as §1
[12] = system: NCI-H28; test: Antiproliferative activity against human NCI-H28 cells assessed as effect on cell morphology after 24 hrs by light microscopic analysis; format: functional, cell-based; summary of the method: as §1
[13] = system: HCT-15; test: Antiproliferative activity against human HCT15 cells assessed as effect on cell adhesion up to 10 uM after 24 hrs by light microscopic analysis; format: functional, cell-based; summary of the method: as §1
[14] = system: HeLa S3; test: Antiproliferative activity against human HeLaS3 cells assessed as effect on cell adhesion up to 10 uM after 24 hrs by light microscopic analysis; format: functional, cell-based; summary of the method: as §1
[15] = system: MCF7; test: Antiproliferative activity against human MCF7 cells assessed as effect on cell adhesion up to 10 uM after 24 hrs by light microscopic analysis; format: functional, cell-based; summary of the method: as §1
[16] = system: NCI-H28; test: Antiproliferative activity against human NCI-H28 cells assessed as effect on cell adhesion up to 10 uM after 24 hrs by light microscopic analysis; format: functional, cell-based; summary of the method: as §1
[17] = system: HCT-15; test: Antiproliferative activity against human HCT15 cells assessed as effect on cell morphology up to 10 uM after 24 hrs by light microscopic analysis; format: functional, cell-based; summary of the method: as §1
[18] = system: HeLa S3; test: Antiproliferative activity against human HeLaS3 cells assessed as effect on cell morphology up to 10 uM after 24 hrs by light microscopic analysis; format: functional, cell-based; summary of the method: as §1
[19] = system: MCF7; test: Antiproliferative activity against human MCF7 cells assessed as effect on cell morphology up to 10 uM after 24 hrs by light microscopic analysis; format: functional, cell-based; summary of the method: as §1
[20] = system: NCI-H28; test: Antiproliferative activity against human NCI-H28 cells assessed as effect on cell morphology up to 10 uM after 24 hrs by light microscopic analysis; format: functional, cell-based; summary of the method: as §1
[21] = system: HCT-15; test: Antiproliferative activity against human HCT15 cells assessed as nuclear chromatin condensation at 5 uM after 24 hrs by Hoechst-33258 staining-based fluorescent microscopic analysis; format: functional, cell-based
Summary of the method: (§3)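 Cells at 5 × 10^4 cells/mL precultured 24 h, then treated 24 h (HCT-15 at 5 μM; HeLa-S3, MCF-7, NCI-H28 at 10 μM). Cells trypsinized, washed in PBS, fixed in 1.0% paraformaldehyde at 4 °C for 15 min, stained with 1 mg/mL Hoechst-33258 at 4 °C for 15 min. After washing, mounted in antifade reagent and examined by fluorescence microscopy.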

[22] = system: HCT-15; test: Antiproliferative activity against human HCT15 cells assessed as fragmentation of nuclei at 5 uM after 24 hrs by Hoechst-33258 staining-based fluorescent microscopic analysis; format: functional, cell-based; summary of the method: as §3
[23] = system: HeLa S3; test: Antiproliferative activity against human HeLaS3 cells assessed as nuclear chromatin condensation at 10 uM after 24 hrs by Hoechst-33258 staining-based fluorescent microscopic analysis; format: functional, cell-based; summary of the method: as §3
[24] = system: HeLa S3; test: Antiproliferative activity against human HeLaS3 cells assessed as fragmentation of nuclei at 10 uM after 24 hrs by Hoechst-33258 staining-based fluorescent microscopic analysis; format: functional, cell-based; summary of the method: as §3
[25] = system: MCF7; test: Antiproliferative activity against human MCF7 cells assessed as nuclear chromatin condensation at 10 uM after 24 hrs by Hoechst-33258 staining-based fluorescent microscopic analysis; format: functional, cell-based; summary of the method: as §3
[26] = system: MCF7; test: Antiproliferative activity against human MCF7 cells assessed as fragmentation of nuclei at 10 uM after 24 hrs by Hoechst-33258 staining-based fluorescent microscopic analysis; format: functional, cell-based; summary of the method: as §3
[27] = system: NCI-H28; test: Antiproliferative activity against human NCI-H28 cells assessed as nuclear chromatin condensation at 10 uM after 24 hrs by Hoechst-33258 staining-based fluorescent microscopic analysis; format: functional, cell-based; summary of the method: as §3
[28] = system: NCI-H28; test: Antiproliferative activity against human NCI-H28 cells assessed as nuclear fragmentation at 10 uM after 24 hrs by Hoechst-33258 staining-based fluorescent microscopic analysis; format: functional, cell-based; summary of the method: as §3
[29] = system: HCT-15; test: Induction of apoptosis in human HCT15 cells assessed as early apoptotic cells at 5 uM after 3 hrs by annexin V-FITC/propidium iodide staining-based flow cytometric analysis relative to control; format: functional
Summary of the method: (§4)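 HCT-15 cells at 5 × 10^4 cells/mL precultured 24 h, then given 5.0 μM in DMSO or DMSO alone (final 0.1%) for 3, 6, 12 or 24 h. Adherent cells trypsinized, pooled, stained with annexin V-FITC and PI, and analysed by flow cytometry. Early apoptosis = annexin V+/PI−; late = annexin V+/PI+. Three independent experiments, mean ± SD.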

[30] = system: HCT-15; test: Induction of apoptosis in human HCT15 cells assessed as early apoptotic cells at 5 uM after 6 hrs by annexin V-FITC/propidium iodide staining-based flow cytometric analysis relative to control; format: functional; summary of the method: as §4
[31] = system: HCT-15; test: Induction of apoptosis in human HCT15 cells assessed as early apoptotic cells at 5 uM after 12 hrs by annexin V-FITC/propidium iodide staining-based flow cytometric analysis relative to control; format: functional; summary of the method: as §4
[32] = system: HCT-15; test: Induction of apoptosis in human HCT15 cells assessed as early apoptotic cells at 5 uM after 24 hrs by annexin V-FITC/propidium iodide staining-based flow cytometric analysis relative to control; format: functional; summary of the method: as §4
[33] = system: HCT-15; test: Induction of apoptosis in human HCT15 cells assessed as late apoptotic cells at 5 uM by annexin V-FITC/propidium iodide staining-based flow cytometric analysis; format: functional, cell-based; conditions: TDE = time-dependent effect; summary of the method: as §4
[34] = system: HCT-15; test: Induction of apoptosis in human HCT15 cells at 5 uM after 12 hrs in presence of pan-caspase inhibitor z-VAD-fmk by annexin V-FITC/propidium iodide staining-based flow cytometric analysis (reference value: 64%); format: functional
Summary of the method: (§5)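 HCT-15 cells at 5 × 10^4 cells/mL precultured 24 h, then given z-VAD-fmk, z-IETD-fmk or z-LEHD-fmk at 50 μM for 30 min before 5.0 μM compound in DMSO (DMSO final 0.1%). Annexin V-FITC/PI staining read by flow cytometry. Three independent experiments, mean ± SD; one-way ANOVA with Bonferroni post hoc tests.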

[35] = system: HCT-15; test: Induction of apoptosis in human HCT15 cells at 5 uM after 12 hrs in presence of caspase-8 inhibitor z-IETD-fmk by annexin V-FITC/propidium iodide staining-based flow cytometric analysis; format: functional, cell-based; summary of the method: as §5
[36] = system: HCT-15; test: Induction of apoptosis in human HCT15 cells at 5 uM after 12 hrs in presence of caspase-9 inhibitor z-LEHD-fmk by annexin V-FITC/propidium iodide staining-based flow cytometric analysis; format: functional, cell-based; summary of the method: as §5
[37] = system: HCT-15; test: Induction of apoptosis in human HCT15 cells assessed as effect on cell adhesion at 5 uM in presence of caspase-9 inhibitor z-LEHD-fmk by light microscopic analysis; format: functional, cell-based
[38] = system: HCT-15; test: Induction of apoptosis in human HCT15 cells assessed as effect on cell adhesion at 5 uM in presence of caspase-8 inhibitor z-IETD-fmk by light microscopic analysis; format: functional, cell-based
[39] = system: HCT-15; test: Induction of apoptosis in human HCT15 cells assessed as effect on cell adhesion at 5 uM in presence of pan-caspase inhibitor z-VAD-fmk by light microscopic analysis; format: functional, cell-based
[40] = system: HCT-15; test: Induction of apoptosis in human HCT15 cells assessed as effect on cell morphology at 5 uM in presence of caspase-9 inhibitor z-LEHD-fmk by light microscopic analysis; format: functional, cell-based
[41] = system: HCT-15; test: Induction of apoptosis in human HCT15 cells assessed as effect on cell morphology at 5 uM in presence of caspase-8 inhibitor z-IETD-fmk by light microscopic analysis; format: functional, cell-based
[42] = system: HCT-15; test: Induction of apoptosis in human HCT15 cells assessed as effect on cell morphology at 5 uM in presence of pan-caspase inhibitor z-VAD-fmk by light microscopic analysis; format: functional, cell-based
[43] = system: HCT-15; test: Antitumor activity against human HCT15 cells xenografted in BALB/c nu/nu athymic mouse assessed as tumor growth inhibition at 25 mg/kg/day administered intratumorally on day 0, 2, 4, 6, 8 and 10 measured on day 28 post dose relative to control; format: functional; conditions: read-out: TGI
Summary of the method: (§6)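 Female 6-week-old Balb/c nu/nu mice injected subcutaneously in the lower back with HCT-15 cells (1 × 10^8/mL) mixed 1:1 with Matrigel. Once tumors reached 50−100 mm3 (day 0), mice were randomized, 6 per group. Dosing was intratumoral in PBS with 5% DMSO and 5% glucose on days 0, 2, 4, 6, 8 and 10; controls received vehicle. Tumor volume (L×W×D×π/6) and body weight measured every other day to day 28.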

[44] = system: HCT-15; test: Antitumor activity against human HCT15 cells xenografted in BALB/c nu/nu athymic mouse assessed as tumor growth inhibition at 5 mg/kg administered intratumorally on day 0, 2, 4, 6, 8 and 10 measured up to 28 days; format: functional, organism-based; summary of the method: as §6
[45] = system: Mus musculus; test: Toxicity in BALB/c nu/nu athymic mouse xenografted with human HCT15 cells assessed as body weight loss at 5 to 25 mg/kg administered intratumorally treated on day 0, 2, 4, 6, 8 and 10 measured every second day for 28 days; format: organism-based; conditions: in vivo, other, 672 h; summary of the method: as §6

COc1c(OC)c2c(c(CCN(C)C)c1SC)SSc1c(CCN(C)C)c(SC)c(OC)c(OC)c1Sc1c(OC)c(OC)c(SC)c(CCN(C)C)c1S2 [LISSOCLIBADIN 1]
Activity [1]: Dose-dependent effect
Activity [2]: Dose-dependent effect
IC50 [3]: 4 µM
IC50 [4]: 6.3 µM
IC50 [5]: 7.6 µM
IC50 [6]: 7.1 µM
Activity [7]: Dose-dependent effect
Activity [8]: Dose-dependent effect
Activity [9]: Dose-dependent effect
Activity [10]: Dose-dependent effect
Activity [11]: Dose-dependent effect
Activity [12]: Dose-dependent effect
Activity [13]: Active
Activity [14]: Active
Activity [15]: Active
Activity [16]: Active
Activity [17]: Active
Activity [18]: Active
Activity [19]: Active
Activity [20]: Active
Activity [21]: Active
Activity [22]: Active
Activity [23]: Active
Activity [24]: Active
Activity [25]: Active
Activity [26]: Active
Activity [27]: Active
Activity [28]: Active
Activity [29]: 11%
Activity [30]: 37%
Activity [31]: 43%
Activity [32]: 40%
Activity [33]: Tde
Activity [34]: 11%
Activity [35]: Active
Activity [36]: Active
Activity [37]: Active
Activity [38]: Active
Activity [39]: Active
Activity [40]: Active
Activity [41]: Active
Activity [42]: Active
inhibition in vivo at 25 mg/kg/day [43]: 60%
TGI [44]: inactive
Activity [45]: Non-Toxic
